Experimental data taken from ChEMBL document CHEMBL1177840, “Trifluoromethyl-promoted homocamptothecins: synthesis and biological activity” (Eur J Med Chem, 2010).
Calls of active or inactive are those of the source. No cut-off for these calls is given here.

Experiments:
MDA-MB-435 = experiment: Cytotoxicity against human MDA-MB-435 cells after 3 days by MTT assay; details: MDA-MB-435, 3 days
LoVo = experiment: Cytotoxicity against human LoVo cells after 3 days by MTT assay
A549 = experiment: Cytotoxicity against human A549 cells after 3 days by MTT assay; details: A549, 3 days
[1] = system: Lewis lung carcinoma cell line; experiment: Antitumor activity against mouse LLC transplanted in C57BL/6 mouse assessed as tumor weight at 0.5 mg/kg, ip qd for 5 days (RVb = 1.8 +/- 0.47 g); assay type: functional; details: route intraperitoneal
In short: (§1)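 Male C57BL/6 mice (18–20 g) received Lewis lung carcinoma cells subcutaneously in the right axilla. Starting 3 days after implantation, they were dosed i.p. once daily for 5 consecutive days; controls received normal saline. Tumors were excised and weighed on day 14 post-implantation. Growth inhibition was calculated from the average tumor weight of the test group versus the control group.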

Mus musculus [2] = experiment: Toxicity in C57BL/6 mouse at 0.5 mg/kg, ip qd for 5 days; assay type: organism-based; design: dose 0.5 mg/kg, route intraperitoneal; details: in vivo, 120 h
[3] = system: Lewis lung carcinoma cell line; experiment: Antitumor activity against mouse LLC transplanted in C57BL/6 mouse assessed as tumor growth inhibition at 0.5 mg/kg, ip qd for 5 days; assay type: functional; details: 120 h, route intraperitoneal
In short: as §1

Mus musculus [4] = experiment: Toxicity in C57BL/6 mouse assessed as body weight at 0.5 mg/kg, ip qd for 5 days ( RVb = 19.06 +/- 1.35 g); assay type: organism-based; design: dose 0.5 mg/kg, route intraperitoneal; details: in vivo, 120 h
[5] = target: T1, Topoisomerase I (Bos taurus) (UniProt Q2HPH0); experiment: Inhibition of calf thymus topoisomerase 1-mediated relaxation of supercoiled pBR322 by agarose gel electrophoresis
T1 sequence (whole entry): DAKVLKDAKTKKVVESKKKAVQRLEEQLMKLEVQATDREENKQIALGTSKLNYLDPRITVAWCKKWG
In short: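 Reactions incubated 15 min at 37 °C, then stopped with SDS (0.5% final). After loading buffer was added, products were separated on 0.8% agarose in TAE buffer for 40 min at 120 V. Gels were stained with ethidium bromide at room temperature and photographed under UV transillumination.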

## CCC1(O)CC(=O)OCc2c1cc1n(c2=O)Cc2c-1nc1ccc(O)cc1c2C (centres undefined)
MDA-MB-435
  IC50: 3.39 µM
LoVo
  IC50: 7.09 µM
A549
  IC50: 9.89 µM

## CCC1(O)CC(=O)OCc2c1cc1n(c2=O)Cc2c-1nc1cccc(OC)c1c2C (centres undefined)
MDA-MB-435
  IC50: 7.73 µM
LoVo
  IC50: 5.47 µM
[1]
  Activity: 1.38 g
A549
  IC50: 10.9 µM
Mus musculus [2]
  Activity: Non-toxic
[3]
  inhibition in vivo at 0.5 mg/kg: 23.2%
Mus musculus [4]
  Activity: 19.77 g

## CCC1(O)CC(=O)OCc2c1cc1n(c2=O)Cc2c-1nc1ccc(C(F)(F)F)cc1c2C (centres undefined)
MDA-MB-435
  IC50: > 225 µM
LoVo
  IC50: > 225 µM
A549
  IC50: > 225 µM

## CCC1(O)CC(=O)OCc2c1cc1n(c2=O)Cc2c-1nc1ccccc1c2C (centres undefined)
MDA-MB-435
  IC50: 3.88 µM
LoVo
  IC50: 1.16 µM
[1]
  Activity: 1.06 g
A549
  IC50: 0.468 µM
Mus musculus [2]
  Activity: Non-toxic
[3]
  inhibition in vivo at 0.5 mg/kg: 41.2%
[5]
  inhibition: Active
Mus musculus [4]
  Activity: 18.8 g

## CCC1(O)CC(=O)OCc2c1cc1n(c2=O)Cc2c-1nc1ccc(OC)cc1c2C (centres undefined)
MDA-MB-435
  IC50: 2.61 µM
LoVo
  IC50: 1.32 µM
A549
  IC50: 3.52 µM

## CCC1(O)CC(=O)OCc2c1cc1n(c2=O)Cc2c-1nc1ccc(Br)cc1c2C (centres undefined)
MDA-MB-435
  IC50: 30.9 µM
LoVo
  IC50: 2.31 µM
A549
  IC50: 29.1 µM

## CCC1(O)CC(=O)OCc2c1cc1n(c2=O)Cc2c-1nc1ccc(Br)cc1c2C(F)(F)F (racemic)
MDA-MB-435
  IC50: 11 µM
LoVo
  IC50: 13.3 µM
A549
  IC50: 27.9 µM

## CCC1(O)CC(=O)OCc2c1cc1n(c2=O)Cc2c-1nc1ccccc1c2C(F)(F)F (racemic)
MDA-MB-435
  IC50: 2.33 µM
LoVo
  IC50: 1.29 µM
[1]
  Activity: 0.98 g
A549
  IC50: 0.313 µM
Mus musculus [2]
  Activity: Non-toxic
[3]
  inhibition in vivo at 0.5 mg/kg: 45.6%
[5]
  inhibition: Active
Mus musculus [4]
  Activity: 19.16 g

## CCC1(O)CC(=O)OCc2c1cc1n(c2=O)Cc2c-1nc1ccc(C(F)(F)F)cc1c2C(F)(F)F (racemic)
MDA-MB-435
  IC50: 5.32 µM
LoVo
  IC50: 22.9 µM
A549
  IC50: 20.3 µM

## CCC1(O)CC(=O)OCc2c1cc1n(c2=O)Cc2c-1nc1ccc(OC)cc1c2C(F)(F)F (racemic)
MDA-MB-435
  IC50: 21.4 µM
LoVo
  IC50: 14.6 µM
A549
  IC50: 0.832 µM

## CCC1(O)CC(=O)OCc2c1cc1n(c2=O)Cc2c-1nc1ccc(O)cc1c2C(F)(F)F (racemic)
MDA-MB-435
  IC50: 11.2 µM
LoVo
  IC50: 4.01 µM
A549
  IC50: 16.2 µM

## CCC1(O)CC(=O)OCc2c1cc1n(c2=O)Cc2c-1nc1cccc(OC)c1c2C(F)(F)F (racemic)
MDA-MB-435
  IC50: 2.87 µM
LoVo
  IC50: 3.43 µM
A549
  IC50: 5.13 µM

## CC[C@@]1(O)C(=O)OCc2c1cc1n(c2=O)Cc2cc3c(CN(C)C)c(O)ccc3nc2-1 [TOPOTECAN]
[1]
  Activity: 0.94 g
Mus musculus [2]
  Activity: Non-toxic
[3]
  inhibition in vivo at 0.5 mg/kg: 47.5%
Mus musculus [4]
  Activity: 19.24 g
